# pIC50, pKd: −log10 of the molar value.
# Assays:
# [1] = molecular target: T1, Dual specificity tyrosine-phosphorylation-regulated kinase 1A (Homo sapiens, UniProt Q13627); assay: Displacement of Kinase tracer 236 from biotinylated DYRK1A (unknown origin) expressed in Escherichia coli BL21 (DE3) incubated for 1.5 hrs by TR-FRET assay
# [2] = Metabolic stability in rat liver microsomes; assay type: ADME, Microsome; settings: read-out: Stabilty
# [3] = molecular target: Cyclin-dependent kinase 2 (Homo sapiens) (UniProt P24941); assay: Inhibition of wild-type human full length CDK2 (M1 to L298 residues) expressed in bacterial expression system assessed as remaining activity at 1 uM by Kinomescan method relative to control
# How it was run: (§1)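 KINOMEscan competition binding panel run with inhibitor at 1 μM; read-out is remaining kinase activity (percent of control).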
# [4] = molecular target: T2, Dual specificity tyrosine-phosphorylation-regulated kinase 2 (Homo sapiens) (UniProt Q92630); assay: Inhibition of wild-type human full length DYRK2 (M1 to S528 residues) expressed in mammalian expression system assessed as remaining activity at 1 uM by Kinomescan method relative to control; how it was run: as §1
# T2 sequence (whole entry): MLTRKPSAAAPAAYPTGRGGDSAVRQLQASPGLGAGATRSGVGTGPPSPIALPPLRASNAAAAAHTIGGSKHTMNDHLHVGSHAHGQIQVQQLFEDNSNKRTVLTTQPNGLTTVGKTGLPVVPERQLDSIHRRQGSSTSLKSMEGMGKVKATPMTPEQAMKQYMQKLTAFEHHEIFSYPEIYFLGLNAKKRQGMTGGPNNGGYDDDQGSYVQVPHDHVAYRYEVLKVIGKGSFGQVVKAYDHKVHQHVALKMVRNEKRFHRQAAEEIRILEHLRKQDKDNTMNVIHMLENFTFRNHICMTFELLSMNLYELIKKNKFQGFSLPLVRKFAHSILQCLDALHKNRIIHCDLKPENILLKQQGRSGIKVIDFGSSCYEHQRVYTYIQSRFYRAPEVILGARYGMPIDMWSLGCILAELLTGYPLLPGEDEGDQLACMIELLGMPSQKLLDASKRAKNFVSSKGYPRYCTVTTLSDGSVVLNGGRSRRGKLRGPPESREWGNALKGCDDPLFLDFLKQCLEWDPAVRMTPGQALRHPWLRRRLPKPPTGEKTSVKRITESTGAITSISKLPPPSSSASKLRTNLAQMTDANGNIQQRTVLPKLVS
# [5] = molecular target: Dual specificity protein kinase CLK3 (Homo sapiens) (UniProt P49761); assay: Inhibition of wild-type human full length CLK3 (M1 to R490 residues) expressed in bacterial expression system assessed as remaining activity at 1 uM by Kinomescan method relative to control; how it was run: as §1
# Chain of Dual specificity protein kinase CLK3 (Homo sapiens) (P49761 whole entry, looked up, the tested form may be a part): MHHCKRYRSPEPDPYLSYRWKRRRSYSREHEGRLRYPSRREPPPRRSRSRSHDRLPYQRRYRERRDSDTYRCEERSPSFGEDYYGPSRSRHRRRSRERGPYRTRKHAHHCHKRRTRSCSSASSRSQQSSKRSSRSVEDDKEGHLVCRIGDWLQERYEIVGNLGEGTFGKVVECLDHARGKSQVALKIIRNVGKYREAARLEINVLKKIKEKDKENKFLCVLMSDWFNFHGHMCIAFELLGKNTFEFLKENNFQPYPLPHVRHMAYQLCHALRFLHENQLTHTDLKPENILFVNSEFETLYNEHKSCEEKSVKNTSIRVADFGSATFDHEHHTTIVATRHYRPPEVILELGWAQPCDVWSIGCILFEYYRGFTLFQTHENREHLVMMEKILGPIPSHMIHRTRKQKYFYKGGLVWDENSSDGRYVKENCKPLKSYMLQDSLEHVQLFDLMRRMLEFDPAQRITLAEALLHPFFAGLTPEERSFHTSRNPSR
# [6] = Thermodynamic solubility of the compound at pH 6.8; assay type: physicochemical; settings: buffer, read-out: Therm_solubility
# How it was run: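 Thermodynamic solubility measured at pH 6.8 in a single experiment, reported in […].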
# [7] = Metabolic stability in human liver microsomes; assay type: ADME, Microsome; settings: read-out: Stabilty
# [8] = molecular target: Dual specificity protein kinase CLK2 (Homo sapiens) (UniProt P49760); assay: Inhibition of wild-type human partial length CLK2 (D144 to R498 residues) expressed in bacterial expression system assessed as remaining activity at 1 uM by Kinomescan method relative to control; how it was run: as §1
# Chain of Dual specificity protein kinase CLK2 (Homo sapiens) (P49760 whole entry, looked up, the tested form may be a part): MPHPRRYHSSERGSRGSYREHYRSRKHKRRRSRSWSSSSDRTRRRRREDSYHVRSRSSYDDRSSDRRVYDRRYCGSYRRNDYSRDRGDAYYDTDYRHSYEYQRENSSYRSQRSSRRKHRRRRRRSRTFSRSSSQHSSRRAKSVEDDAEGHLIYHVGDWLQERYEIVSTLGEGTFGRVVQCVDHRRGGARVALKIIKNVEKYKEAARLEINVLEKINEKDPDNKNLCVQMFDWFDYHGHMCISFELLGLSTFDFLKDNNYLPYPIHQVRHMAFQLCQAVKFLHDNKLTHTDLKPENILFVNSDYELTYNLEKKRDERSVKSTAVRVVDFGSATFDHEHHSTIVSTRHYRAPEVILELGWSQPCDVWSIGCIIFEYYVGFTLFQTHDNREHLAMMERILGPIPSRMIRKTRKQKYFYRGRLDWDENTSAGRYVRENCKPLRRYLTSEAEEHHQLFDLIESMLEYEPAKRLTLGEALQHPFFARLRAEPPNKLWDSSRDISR
# [9] = molecular target: Dual specificity tyrosine-phosphorylation-regulated kinase 1B (Homo sapiens) (UniProt Q9Y463); assay: Inhibition of wild-type human full length DYRK1B (M1 to S629 residues) expressed in bacterial expression system assessed as remaining activity at 1 uM by Kinomescan method relative to control; how it was run: as §1
# Chain of Dual specificity tyrosine-phosphorylation-regulated kinase 1B (Homo sapiens) (Q9Y463 whole entry, looked up, the tested form may be a part): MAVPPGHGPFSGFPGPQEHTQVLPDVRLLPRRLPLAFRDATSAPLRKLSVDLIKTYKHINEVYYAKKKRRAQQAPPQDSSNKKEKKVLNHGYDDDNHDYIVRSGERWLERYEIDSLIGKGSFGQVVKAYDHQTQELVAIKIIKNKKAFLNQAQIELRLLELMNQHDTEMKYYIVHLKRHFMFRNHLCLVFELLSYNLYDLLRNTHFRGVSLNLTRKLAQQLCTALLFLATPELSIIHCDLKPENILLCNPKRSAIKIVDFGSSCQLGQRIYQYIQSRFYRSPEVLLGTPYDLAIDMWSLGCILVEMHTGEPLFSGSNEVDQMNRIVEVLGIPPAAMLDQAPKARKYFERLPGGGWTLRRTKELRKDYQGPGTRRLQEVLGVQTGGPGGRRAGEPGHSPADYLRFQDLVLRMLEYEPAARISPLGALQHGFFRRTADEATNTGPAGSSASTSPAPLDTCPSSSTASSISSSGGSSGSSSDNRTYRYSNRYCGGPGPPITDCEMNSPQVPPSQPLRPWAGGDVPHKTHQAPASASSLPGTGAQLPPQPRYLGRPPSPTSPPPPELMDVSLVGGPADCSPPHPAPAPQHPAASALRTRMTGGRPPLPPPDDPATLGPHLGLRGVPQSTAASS
# [10] = molecular target: Dual specificity protein kinase CLK1 (Homo sapiens, UniProt P49759); assay: Inhibition of wild-type human full length CLK1 (M1 to I484 residues) expressed in bacterial expression system assessed as remaining activity at 1 uM by Kinomescan method relative to control; how it was run: as §1
# Chain of Dual specificity protein kinase CLK1 (P49759 whole entry, looked up, the tested form may be a part): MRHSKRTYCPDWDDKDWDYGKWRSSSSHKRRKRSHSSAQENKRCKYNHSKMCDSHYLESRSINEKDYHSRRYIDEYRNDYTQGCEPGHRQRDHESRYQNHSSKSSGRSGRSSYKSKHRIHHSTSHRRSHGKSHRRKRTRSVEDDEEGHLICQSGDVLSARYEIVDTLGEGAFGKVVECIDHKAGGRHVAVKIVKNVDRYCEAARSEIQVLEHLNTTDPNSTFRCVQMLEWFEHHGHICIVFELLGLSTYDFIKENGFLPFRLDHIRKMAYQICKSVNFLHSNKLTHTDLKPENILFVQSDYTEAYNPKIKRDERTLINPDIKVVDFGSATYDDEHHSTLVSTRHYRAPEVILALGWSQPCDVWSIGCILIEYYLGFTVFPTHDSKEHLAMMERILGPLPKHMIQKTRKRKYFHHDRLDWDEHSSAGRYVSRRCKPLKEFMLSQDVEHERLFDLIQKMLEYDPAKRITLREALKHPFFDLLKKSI
# [11] = molecular target: Glycogen synthase kinase-3 beta (Homo sapiens) (UniProt P49841); assay: Inhibition of wild-type human full length GSK3B (M1 to T433 residues) expressed in mammalian expression system assessed as remaining activity at 1 uM by Kinomescan method relative to control; how it was run: as §1
# Chain of Glycogen synthase kinase-3 beta (Homo sapiens) (P49841 whole entry, looked up, the tested form may be a part): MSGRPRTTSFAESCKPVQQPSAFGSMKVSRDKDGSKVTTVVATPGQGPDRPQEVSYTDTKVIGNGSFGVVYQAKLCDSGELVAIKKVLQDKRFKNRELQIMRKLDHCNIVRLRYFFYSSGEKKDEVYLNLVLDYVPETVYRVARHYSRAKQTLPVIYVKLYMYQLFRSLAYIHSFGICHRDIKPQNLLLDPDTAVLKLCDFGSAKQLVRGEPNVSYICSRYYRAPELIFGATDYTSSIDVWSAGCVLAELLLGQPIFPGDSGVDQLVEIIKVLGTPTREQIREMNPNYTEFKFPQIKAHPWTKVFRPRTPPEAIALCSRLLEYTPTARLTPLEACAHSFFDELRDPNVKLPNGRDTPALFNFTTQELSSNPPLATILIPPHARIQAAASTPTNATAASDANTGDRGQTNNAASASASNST
# [12] = molecular target: T1, Dual specificity tyrosine-phosphorylation-regulated kinase 1A; assay: Binding affinity to biotinylated DYRK1A (unknown origin) expressed in Escherichia coli BL21 (DE3) assessed as dissociation constant measured up to 5 min by SPR method
smiles,measurement,setting,value
CCCN(c1nccc(-c2cnn3ncccc23)n1)C(C)C,pIC50,[1],6.12
CN(C)C1CCN(c2nccc(-c3cnn4ncccc34)n2)C1 (stereo not drawn),pIC50,[1],6.61
Cc1cccc(N(C)c2nccc(-c3cnn4ncccc34)n2)c1,microsomal CLint,[2],784 µL/min/mg
same,pIC50,[1],7.10
N[C@H]1CCN(c2nccc(-c3cnn4ncccc34)n2)C1,Activity,[3],100%
same,Activity,[4],29%
same,Activity,[5],95%
same,solubility thermodynamic,[6],1.92 mg/mL
same,microsomal CLint,[7],199 µL/min/mg
same,Activity,[8],72%
same,microsomal CLint,[2],48 µL/min/mg
same,Activity,[9],18%
same,Activity,[10],36%
same,Activity,[11],100%
c1cnn2ncc(-c3ccnc(N4CCC5CNCC54)n3)c2c1 (stereo not drawn),pIC50,[1],5.78
CN(c1nccc(-c2cnn3ncccc23)n1)C1CC1,Activity,[3],100%
same,Activity,[4],100%
same,Activity,[5],96%
same,solubility thermodynamic,[6],0.06 mg/mL
same,microsomal CLint,[7],71 µL/min/mg
same,Activity,[8],95%
same,microsomal CLint,[2],434 µL/min/mg
same,pKd,[12],7.04
same,pIC50,[1],6.94
same,Activity,[9],43%
same,Activity,[10],79%
same,Activity,[11],91%
Cc1cnc(N(C)C)nc1-c1cnn2ncccc12,pIC50,[1],5.55
CN(CCCC(F)(F)F)c1nccc(-c2cnn3ncccc23)n1,pIC50,[1],7.00
"CC1CCN(c2nccc(-c3cnn4ncccc34)n2)C1 (single isomer, unassigned) [listing 1 of 2 here]",Activity,[3],95%
same,Activity,[4],25%
same,Activity,[5],73%
same,Activity,[8],15%
same,Activity,[9],9.1%
same,Activity,[10],16%
same,Activity,[11],100%
CC1(C)CCN(c2nccc(-c3cnn4ncccc34)n2)C1,pIC50,[1],6.37
CC1CCCN1c1nccc(-c2cnn3ncccc23)n1 (stereo not drawn),Activity,[3],100%
same,Activity,[4],66%
same,Activity,[5],100%
same,solubility thermodynamic,[6],0.01 mg/mL
same,microsomal CLint,[7],328 µL/min/mg
same,Activity,[8],61%
same,microsomal CLint,[2],929 µL/min/mg
same,pIC50,[1],6.96
same,Activity,[9],81%
same,Activity,[10],71%
same,Activity,[11],92%
CCCN(CCOC)c1nccc(-c2cnn3ncccc23)n1,pIC50,[1],6.50
COc1ncc(-c2ccnc(N(C)C)n2)s1,pIC50,[1],5.40
CC1CCN(c2nccc(-c3cnn4ncccc34)n2)C1 (stereo not drawn),pIC50,[1],6.69
CN(C)c1nc(Cl)cc(-c2cnn3ncccc23)n1,pIC50,[1],5.87
Cc1cc(-c2cnn3ncccc23)nc(N(C)C)n1,pIC50,[1],4.93
CN(C)c1nccc(-c2cn(C)c3ncccc23)n1,pIC50,[1],4.93
COc1cc(-c2cnn3ncccc23)nc(N(C)C)n1,pIC50,[1],< 4.00
CNc1nccc(-c2cnn3ncccc23)n1,pKd,[12],7.26
same,pIC50,[1],6.74
CN(C)c1ncc(Cl)c(-c2cnn3ncccc23)n1,pKd,[12],6.02
same,pIC50,[1],6.48
CCn1cc(-c2ccnc(N(C)C)n2)c2cccnc21,pIC50,[1],5.11
CN(C)c1nccc(-c2c[nH]c3ncccc23)n1,microsomal CLint,[7],154 µL/min/mg
same,microsomal CLint,[2],234 µL/min/mg
same,pIC50,[1],6.87
CN(CCC(F)(F)F)c1nccc(-c2cnn3ncccc23)n1,pIC50,[1],6.64
CN(C)c1ncc(C(F)(F)F)c(-c2cnn3ncccc23)n1,pIC50,[1],4.89
CN(C)c1ncc(I)c(-c2cnn3ncccc23)n1,pIC50,[1],5.79
"CC1CCN(c2nccc(-c3cnn4ncccc34)n2)C1 (single isomer, unassigned) [listing 2 of 2 here]",solubility thermodynamic,[6],0.05 mg/mL
same,microsomal CLint,[7],389 µL/min/mg
same,microsomal CLint,[2],184 µL/min/mg
same,pIC50,[1],6.83
Cc1ccc2c(-c3ccnc(N(C)C)n3)cnn2n1,pIC50,[1],6.06
CN(C)c1nccc(-c2cnc3ncccn23)n1,Activity,[3],86%
same,Activity,[4],35%
same,Activity,[5],56%
same,solubility thermodynamic,[6],0.47 mg/mL
same,microsomal CLint,[7],154 µL/min/mg
same,Activity,[8],31%
same,microsomal CLint,[2],96 µL/min/mg
same,pIC50,[1],6.80
same,Activity,[9],6.2%
same,Activity,[10],20%
same,Activity,[11],77%
c1cnn2ncc(-c3ccnc(N4CC5CC5C4)n3)c2c1 (stereo not drawn),pIC50,[1],6.51
